Measurements reported in ChEMBL document CHEMBL5058577, “EUbOPEN Chemogenomics Library 2 (Multiplex)” (2022).

Tested on: Fibroblast
Assay: Multiplex assay against human fibroblast
Type: toxicity, cell-based
In short: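 Live cells carried four stains from seeding: Hoechst33342, BioTracker Green Microtubule Cytoskeleton Dye, MitoTracker Red and Annexin V Alexa Fluor 680. They were imaged on a CQ1 microscope at 37°C and 5% CO2 after compound addition. Using CellPathfinder machine-learning gating, cells were split into Hoechst high-intensity objects or normal cells, normal cells into healthy, pyknosed or fragmented nuclei, and pyknosed cells into mitotic or apoptotic; tubulin, mitochondrial-mass and membrane-permeability phenotypes are per cents of healthy-nucleus cells.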

[1] = 12 h, 1 µM, compound concentration 1 uM, replicate 1
[2] = 12 h, 1 µM, compound concentration 1 uM, replicate 2
[3] = 12 h, 10 µM, compound concentration 10 uM, replicate 1
[4] = 12 h, 10 µM, compound concentration 10 uM, replicate 2
[5] = 24 h, 1 µM, compound concentration 1 uM, replicate 1
[6] = 24 h, 1 µM, compound concentration 1 uM, replicate 2
[7] = 24 h, 10 µM, compound concentration 10 uM, replicate 1
[8] = 24 h, 10 µM, compound concentration 10 uM, replicate 2
[9] = 48 h, 1 µM, compound concentration 1 uM, replicate 1
[10] = 48 h, 1 µM, compound concentration 1 uM, replicate 2
[11] = 48 h, 10 µM, compound concentration 10 uM, replicate 1
[12] = 48 h, 10 µM, compound concentration 10 uM, replicate 2

Compound: Cl.Cl.OCCOCCN1CCN(C(c2ccccc2)c2ccc(Cl)cc2)CC1 (configuration not stated) [HYDROXYZINE HYDROCHLORIDE]
- Population Apoptotic (%) [1]: 43%
- Population Fragmented Nuclei (%) [1]: 11%
- Population Healthy Nuclei (%) [1]: 75%
- Population Hoechst High Intensity Objects (%) [1]: 1%
- Population Membrane Permeable-Phenotype (%) [1]: 0%
- Population Mitochondria Different-Phenotype (%) [1]: 4%
- Population Mitotic Cells (%) [1]: 56%
- Population Normal (%) [1]: 98%
- Population Pyknosed Nuclei (%) [1]: 13%
- Population Tubulin-Different-Phenotype (%) [1]: 25%
- Total Cell Count [1]: 177
- Population Apoptotic (%) [2]: 51%
- Population Fragmented Nuclei (%) [2]: 22%
- Population Healthy Nuclei (%) [2]: 57%
- Population Hoechst High Intensity Objects (%) [2]: 7%
- Population Membrane Permeable-Phenotype (%) [2]: 8%
- Population Mitochondria Different-Phenotype (%) [2]: 6%
- Population Mitotic Cells (%) [2]: 48%
- Population Normal (%) [2]: 92%
- Population Pyknosed Nuclei (%) [2]: 20%
- Population Tubulin-Different-Phenotype (%) [2]: 46%
- Total Cell Count [2]: 155
- Population Apoptotic (%) [3]: 47%
- Population Fragmented Nuclei (%) [3]: 27%
- Population Healthy Nuclei (%) [3]: 58%
- Population Hoechst High Intensity Objects (%) [3]: 2%
- Population Membrane Permeable-Phenotype (%) [3]: 0%
- Population Mitochondria Different-Phenotype (%) [3]: 14%
- Population Mitotic Cells (%) [3]: 52%
- Population Normal (%) [3]: 97%
- Population Pyknosed Nuclei (%) [3]: 14%
- Population Tubulin-Different-Phenotype (%) [3]: 45%
- Total Cell Count [3]: 247
- Population Apoptotic (%) [4]: 40%
- Population Fragmented Nuclei (%) [4]: 19%
- Population Healthy Nuclei (%) [4]: 47%
- Population Hoechst High Intensity Objects (%) [4]: 7%
- Population Membrane Permeable-Phenotype (%) [4]: 7%
- Population Mitochondria Different-Phenotype (%) [4]: 6%
- Population Mitotic Cells (%) [4]: 59%
- Population Normal (%) [4]: 92%
- Population Pyknosed Nuclei (%) [4]: 32%
- Population Tubulin-Different-Phenotype (%) [4]: 58%
- Total Cell Count [4]: 178
- Population Apoptotic (%) [5]: 30%
- Population Fragmented Nuclei (%) [5]: 9%
- Population Healthy Nuclei (%) [5]: 78%
- Population Hoechst High Intensity Objects (%) [5]: 1%
- Population Membrane Permeable-Phenotype (%) [5]: 2%
- Population Mitochondria Different-Phenotype (%) [5]: 6%
- Population Mitotic Cells (%) [5]: 70%
- Population Normal (%) [5]: 98%
- Population Pyknosed Nuclei (%) [5]: 12%
- Population Tubulin-Different-Phenotype (%) [5]: 30%
- Total Cell Count [5]: 163
- Population Apoptotic (%) [6]: 44%
- Population Fragmented Nuclei (%) [6]: 26%
- Population Healthy Nuclei (%) [6]: 54%
- Population Hoechst High Intensity Objects (%) [6]: 5%
- Population Membrane Permeable-Phenotype (%) [6]: 5%
- Population Mitochondria Different-Phenotype (%) [6]: 3%
- Population Mitotic Cells (%) [6]: 55%
- Population Normal (%) [6]: 94%
- Population Pyknosed Nuclei (%) [6]: 18%
- Population Tubulin-Different-Phenotype (%) [6]: 47%
- Total Cell Count [6]: 154
- Population Apoptotic (%) [7]: 51%
- Population Fragmented Nuclei (%) [7]: 28%
- Population Healthy Nuclei (%) [7]: 62%
- Population Hoechst High Intensity Objects (%) [7]: 1%
- Population Membrane Permeable-Phenotype (%) [7]: 1%
- Population Mitochondria Different-Phenotype (%) [7]: 10%
- Population Mitotic Cells (%) [7]: 48%
- Population Normal (%) [7]: 98%
- Population Pyknosed Nuclei (%) [7]: 9%
- Population Tubulin-Different-Phenotype (%) [7]: 47%
- Total Cell Count [7]: 284
- Population Apoptotic (%) [8]: 36%
- Population Fragmented Nuclei (%) [8]: 29%
- Population Healthy Nuclei (%) [8]: 50%
- Population Hoechst High Intensity Objects (%) [8]: 9%
- Population Membrane Permeable-Phenotype (%) [8]: 6%
- Population Mitochondria Different-Phenotype (%) [8]: 6%
- Population Mitotic Cells (%) [8]: 63%
- Population Normal (%) [8]: 90%
- Population Pyknosed Nuclei (%) [8]: 20%
- Population Tubulin-Different-Phenotype (%) [8]: 66%
- Total Cell Count [8]: 198
- Population Apoptotic (%) [9]: 60%
- Population Fragmented Nuclei (%) [9]: 17%
- Population Healthy Nuclei (%) [9]: 68%
- Population Hoechst High Intensity Objects (%) [9]: 4%
- Population Membrane Permeable-Phenotype (%) [9]: 0%
- Population Mitochondria Different-Phenotype (%) [9]: 3%
- Population Mitotic Cells (%) [9]: 39%
- Population Normal (%) [9]: 95%
- Population Pyknosed Nuclei (%) [9]: 13%
- Population Tubulin-Different-Phenotype (%) [9]: 31%
- Total Cell Count [9]: 175
- Population Apoptotic (%) [10]: 42%
- Population Fragmented Nuclei (%) [10]: 34%
- Population Healthy Nuclei (%) [10]: 56%
- Population Hoechst High Intensity Objects (%) [10]: 3%
- Population Membrane Permeable-Phenotype (%) [10]: 2%
- Population Mitochondria Different-Phenotype (%) [10]: 5%
- Population Mitotic Cells (%) [10]: 57%
- Population Normal (%) [10]: 96%
- Population Pyknosed Nuclei (%) [10]: 9%
- Population Tubulin-Different-Phenotype (%) [10]: 44%
- Total Cell Count [10]: 155
- Population Apoptotic (%) [11]: 80%
- Population Fragmented Nuclei (%) [11]: 22%
- Population Healthy Nuclei (%) [11]: 69%
- Population Hoechst High Intensity Objects (%) [11]: 4%
- Population Membrane Permeable-Phenotype (%) [11]: 0%
- Population Mitochondria Different-Phenotype (%) [11]: 7%
- Population Mitotic Cells (%) [11]: 19%
- Population Normal (%) [11]: 95%
- Population Pyknosed Nuclei (%) [11]: 8%
- Population Tubulin-Different-Phenotype (%) [11]: 62%
- Total Cell Count [11]: 272
- Population Apoptotic (%) [12]: 37%
- Population Fragmented Nuclei (%) [12]: 36%
- Population Healthy Nuclei (%) [12]: 47%
- Population Hoechst High Intensity Objects (%) [12]: 6%
- Population Membrane Permeable-Phenotype (%) [12]: 11%
- Population Mitochondria Different-Phenotype (%) [12]: 2%
- Population Mitotic Cells (%) [12]: 62%
- Population Normal (%) [12]: 94%
- Population Pyknosed Nuclei (%) [12]: 15%
- Population Tubulin-Different-Phenotype (%) [12]: 57%
- Total Cell Count [12]: 200
